Tests used:
[1] = Cytotoxicity against human HL60 cells after 72 hrs by MTT assay; assay type: functional, cell-based; conditions: HL-60, 72 h
In short: (§1)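 Cells grown in DMEM with 10% fetal bovine serum, 2 mM glutamine, 100 U/mL penicillin and streptomycin at 37 °C under 5% CO₂. Compounds were dissolved in DMSO, diluted with water and incubated with cells for 72 h. Viability was read by MTT reduction to formazan. IC₅₀ with 95% confidence interval, triplicate experiments.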

MDA-MB-435 = assay: Cytotoxicity against human MDA-MB-435 cells after 72 hrs by MTT assay; assay type: functional, cell-based; conditions: MDA-MB-435, 72 h
In short: as §1, with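 “h. […]” for “h.”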

[2] = Cytotoxicity against human HCT8 cells after 72 hrs by MTT assay; assay type: functional, cell-based; conditions: HCT-8, 72 h; in short: as §1
[3] = Hemolytic toxicity in mouse erythrocytes assessed as induction of cell membrane disruption incubated for 30 mins by hemoglobin release based spectrophotometry; parameters: species or system Erythrocyte
In short: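 Erythrocytes were exposed to compounds (DMSO stock, water-diluted) for 30 min at room temperature, then centrifuged. Hemoglobin released into the supernatant was read at 540 nm. DMSO served as negative control and 1% Triton X-100 as positive control.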

MRC5 = assay: Cytotoxicity against human MRC5 cells after 72 hrs by MTT assay; assay type: cell-based; conditions: mrc5, 72 h

What does the source list for `COc1cc(/C=N/Nc2nc3ccccc3s2)ccc1O`?
IC50 [1]: > 16.7 µM; IC50 (MDA-MB-435): > 16.7 µM; IC50 [2]: > 16.7 µM; EC50 at 30 min [3]: > 200 µg/mL

Which results are given for `C(=N\Nc1nc2ccccc2s1)/c1ccc2c(c1)OCO2`?
IC50 [1]: 5.51 µM; IC50 (MDA-MB-435): > 16.8 µM; IC50 [2]: > 16.8 µM; EC50 at 30 min [3]: > 200 µg/mL; Activity (MRC5): Non-toxic

Which results are given for `Oc1ccc(/C=N/Nc2nc3ccccc3s2)cc1O`?
IC50 [1]: 13.6 µM; IC50 (MDA-MB-435): > 17.5 µM; IC50 [2]: > 17.5 µM; EC50 at 30 min [3]: > 200 µg/mL; Activity (MRC5): Non-toxic

Which IC50 [1] does the source give for `O=[N+]([O-])c1ccc(O)c(/C=N/Nc2nc3ccccc3s2)c1` here?
Its IC50 is 1.65 µM.

What about the IC50 (MDA-MB-435) of the same compound?
Its IC50 is 14 µM.

What about the IC50 [2] of the same compound?
The IC50 was 13.5 µM.

And the EC50 at 30 min [3]?
The EC50 at 30 min was over 200 µg/mL.

What about the Activity (MRC5) of the same compound?
The Activity was “Non-toxic”.

Which results are given for `Clc1ccc(/C=N/Nc2nc3ccccc3s2)cc1`?
IC50 [1]: > 17.4 µM; IC50 (MDA-MB-435): > 17.4 µM; IC50 [2]: > 17.4 µM; EC50 at 30 min [3]: > 200 µg/mL

What does the source list for `CN(C)c1ccc(/C=N/Nc2nc3ccccc3s2)cc1`?
IC50 [1]: > 16.9 µM; IC50 (MDA-MB-435): > 16.9 µM; IC50 [2]: > 16.9 µM; EC50 at 30 min [3]: > 200 µg/mL

For `O=C(O)c1ccccc1/C=N/Nc1nc2ccccc2s1`, which IC50 [1] is on record?
The IC50 was over 16.8 µM.

What about the IC50 (MDA-MB-435) of the same compound?
Its IC50 is over 16.8 µM.

And the IC50 [2]?
Its IC50 is over 16.8 µM.

What about the EC50 at 30 min [3] of the same compound?
Its EC50 at 30 min is over 200 µg/mL.

Which IC50 [1] does the source give for `Clc1ccc(/C=N/Nc2nc3ccccc3s2)c(Cl)c1` here?
Its IC50 is over 15.5 µM.

What about the IC50 (MDA-MB-435) of the same compound?
Its IC50 is over 15.5 µM.

What about the IC50 [2] of the same compound?
The IC50 was over 15.5 µM.

And the EC50 at 30 min [3]?
Its EC50 at 30 min is over 200 µg/mL.

For `Fc1ccc(/C=N/Nc2nc3ccccc3s2)c(F)c1`, which IC50 [1] is on record?
The IC50 was over 17.3 µM.

And the IC50 (MDA-MB-435)?
Its IC50 is over 17.3 µM.

What about the IC50 [2] of the same compound?
The IC50 was over 17.3 µM.

And the EC50 at 30 min [3]?
The EC50 at 30 min was over 200 µg/mL.

Which IC50 [1] does the source give for `Cc1ccc(/C=N/Nc2nc3ccccc3s2)c(C)c1` here?
The IC50 was over 17.8 µM.

What about the IC50 (MDA-MB-435) of the same compound?
Its IC50 is over 17.8 µM.

What about the IC50 [2] of the same compound?
The IC50 was over 17.8 µM.

And the EC50 at 30 min [3]?
Its EC50 at 30 min is over 200 µg/mL.

For `COc1ccc(/C=N/Nc2nc3ccccc3s2)c(OC)c1`, which IC50 [1] is on record?
Its IC50 is over 16 µM.

What about the IC50 (MDA-MB-435) of the same compound?
Its IC50 is over 16 µM.

What about the IC50 [2] of the same compound?
The IC50 was over 16 µM.

And the EC50 at 30 min [3]?
Its EC50 at 30 min is over 200 µg/mL.

Which IC50 [1] does the source give for `Brc1ccc(/C=N/Nc2nc3ccccc3s2)cc1` here?
Its IC50 is over 15.1 µM.

And the IC50 (MDA-MB-435)?
Its IC50 is over 15.1 µM.

And the IC50 [2]?
The IC50 was over 15.1 µM.

And the EC50 at 30 min [3]?
The EC50 at 30 min was over 200 µg/mL.

For `C(=N\Nc1nc2ccccc2s1)/c1ccc(-c2ccccn2)cc1`, which IC50 [1] is on record?
The IC50 was 11.5 µM.

And the IC50 (MDA-MB-435)?
Its IC50 is over 15.1 µM.

And the IC50 [2]?
Its IC50 is over 15.1 µM.

And the EC50 at 30 min [3]?
The EC50 at 30 min was over 200 µg/mL.

And the Activity (MRC5)?
The Activity was “Non-toxic”.

What does the source list for `Oc1cccc(/C=N/Nc2nc3ccccc3s2)c1O`?
IC50 [1]: 0.35 µM; IC50 (MDA-MB-435): > 17.5 µM; IC50 [2]: 1.29 µM; EC50 at 30 min [3]: > 200 µg/mL; Activity (MRC5): Non-toxic

Which IC50 [1] does the source give for `Oc1ccc(O)c(/C=N/Nc2nc3ccccc3s2)c1` here?
The IC50 was 0.59 µM.

And the IC50 (MDA-MB-435)?
The IC50 was 6.27 µM.

What about the IC50 [2] of the same compound?
The IC50 was 11.2 µM.

What about the EC50 at 30 min [3] of the same compound?
The EC50 at 30 min was over 200 µg/mL.

And the Activity (MRC5)?
Its Activity is “Non-toxic”.

With `Oc1ccc(/C=N/Nc2nc3ccccc3s2)c(O)c1` as the compound, how does the IC50 [1] read?
Its IC50 is 1.89 µM.

What about the IC50 (MDA-MB-435) of the same compound?
Its IC50 is 14.4 µM.

And the IC50 [2]?
Its IC50 is 3.43 µM.

And the EC50 at 30 min [3]?
Its EC50 at 30 min is over 200 µg/mL.

What about the Activity (MRC5) of the same compound?
Its Activity is “Non-toxic”.

With `Oc1ccc(/C=N/Nc2nc3ccccc3s2)cc1` as the compound, how does the IC50 [1] read?
Its IC50 is 4.6 µM.

What about the IC50 (MDA-MB-435) of the same compound?
The IC50 was over 18.6 µM.

And the IC50 [2]?
The IC50 was over 18.6 µM.

And the EC50 at 30 min [3]?
Its EC50 at 30 min is over 200 µg/mL.

And the Activity (MRC5)?
The Activity was “Non-toxic”.

For `COc1cccc2c1C(=O)c1c(O)c3c(c(O)c1C2=O)C[C@@](O)(C(=O)CO)C[C@@H]3O[C@H]1C[C@H](N)[C@H](O)[C@H](C)O1` [DOXORUBICIN], which EC50 at 30 min [3] is on record?
Its EC50 at 30 min is over 200 µg/mL.

Reference: ChEMBL document CHEMBL3351671, “Synthesis and anticancer activity of (E)-2-benzothiazole hydrazones” (Eur J Med Chem, 2014)
